# Data published in paper PMC9444296 (Investigative Radiology, 2022).
# Entries after “also recorded” stand apart in the source; their conditions may differ. Like-named read-outs stand apart in the source and are kept apart here.
# Assays:
# [1] = Metabolic stability in human hepatocytes; type: in vitro ADME; details: 2 hours of incubation, LC-MS/MS
# [2] = r1 and r2 relaxivity; type: physicochemical
# Procedure, shortened: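 For the 1.4 T conditions, test compound was prepared at 0.125, 0.25, 0.5, 1 and 2 mM in HSA (40 mg/mL), water or PBS. T1 and T2 were measured on a benchtop relaxometer at 37°C.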
# [3] = Plasma protein binding, rat plasma; type: in vitro ADME; details: 37°C, 3 min, 10 kDa ultrafiltration, Gd by ICP-OES, n = 4
# Procedure, shortened: (§1)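 Test compound at 50, 80 or 110 μM was incubated with human, dog or rat plasma (alongside HSA 40 mg/mL and PBS) at 37°C for 3 min. Mixtures were kept overnight and centrifuged to remove insolubles. Gd was measured by ICP-OES, and the binding ratio was taken as bound over total concentration.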
# [4] = test system: CYP1A2
# [5] = molecular target: CYP2C19 (Homo sapiens, UniProt P33261); assay: CYP2C19 inhibition in human liver microsomes; type: in vitro ADME; details: 0.01, 0.1, 1, 10, and 100 μM, pooled human liver microsomes 0.5 mg/mL
# [6] = molecular target: hERG (Homo sapiens, UniProt Q12809); details: HEK293, whole-cell patch clamp
# [7] = Plasma protein binding, human plasma; type: in vitro ADME; details: 37°C, 3 min, 10 kDa ultrafiltration, Gd by ICP-OES, n = 4
# Procedure, shortened: as §1
# [8] = Biodistribution in SD rats; type: in vivo, rat; details: for AUC(0–48h) / AUCINF / Cmax / Gd concentration in the brain: SD rat; for AUC(0–48h) / AUCINF / Cmax: 0.1 mmol/kg single IV, Gd by ICP-MS; for Gd concentration in the brain: 0.1 mmol/kg IV, ICP-MS (LLOQ 0.1 μg/g)
# Procedure, shortened: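 Rats, 30 in total (3/sex/group), received a single IV injection of 0.1 mmol/kg. Blood and tissues were taken predose and at 10 and 30 min and 2, 6 and 48 h. Gd was measured by ICP-MS, and parameters came from noncompartmental analysis.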
# [9] = Plasma protein binding, dog plasma; type: in vitro ADME; details: 37°C, 3 min, 10 kDa ultrafiltration, Gd by ICP-OES, n = 4
# Procedure, shortened: as §1
# [10] = molecular target: OATP1B1 (Homo sapiens, UniProt Q9Y6L6); assay: OATP1B1 inhibition, HEK293 cells; type: in vitro ADME; details: 1, 5, 10, 50, and 100 μM
# [11] = Plasma stability, human plasma; type: in vitro ADME; details: 0.5 mM, 37°C, HPLC; for average remaining percentage of intact MT218: n = 2
# Procedure, shortened: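 Test compound at 0.5 mM was incubated in human, rat or dog plasma at 37°C for up to 48 h, with PBS as control. Samples were mixed with methanol, centrifuged, and the intact compound was quantified by analytical reversed-phase (C18) HPLC.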
# [12] = molecular target: OATP1B3 (Homo sapiens, UniProt Q9NPD5); assay: OATP1B3 inhibition, HEK293 cells; type: in vitro ADME; details: 1, 5, 10, 50, and 100 μM
# [13] = molecular target: HRH1 (Homo sapiens, UniProt P35367); assay: SAFETYscan E/IC50 assay, HRH1; type: biochemical; details: concentration range 0.005 to 100 μM
# Procedure, shortened: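 Contract-laboratory in vitro panel of 78 targets, run in agonist and/or antagonist modes under provider SOPs over 0.005 to 100 μM. Panel formats included enzyme fragment complementation, FLIPR-based cellular assays, kinase binding and enzymatic assays.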
# Chain of hERG (Q12809 whole entry): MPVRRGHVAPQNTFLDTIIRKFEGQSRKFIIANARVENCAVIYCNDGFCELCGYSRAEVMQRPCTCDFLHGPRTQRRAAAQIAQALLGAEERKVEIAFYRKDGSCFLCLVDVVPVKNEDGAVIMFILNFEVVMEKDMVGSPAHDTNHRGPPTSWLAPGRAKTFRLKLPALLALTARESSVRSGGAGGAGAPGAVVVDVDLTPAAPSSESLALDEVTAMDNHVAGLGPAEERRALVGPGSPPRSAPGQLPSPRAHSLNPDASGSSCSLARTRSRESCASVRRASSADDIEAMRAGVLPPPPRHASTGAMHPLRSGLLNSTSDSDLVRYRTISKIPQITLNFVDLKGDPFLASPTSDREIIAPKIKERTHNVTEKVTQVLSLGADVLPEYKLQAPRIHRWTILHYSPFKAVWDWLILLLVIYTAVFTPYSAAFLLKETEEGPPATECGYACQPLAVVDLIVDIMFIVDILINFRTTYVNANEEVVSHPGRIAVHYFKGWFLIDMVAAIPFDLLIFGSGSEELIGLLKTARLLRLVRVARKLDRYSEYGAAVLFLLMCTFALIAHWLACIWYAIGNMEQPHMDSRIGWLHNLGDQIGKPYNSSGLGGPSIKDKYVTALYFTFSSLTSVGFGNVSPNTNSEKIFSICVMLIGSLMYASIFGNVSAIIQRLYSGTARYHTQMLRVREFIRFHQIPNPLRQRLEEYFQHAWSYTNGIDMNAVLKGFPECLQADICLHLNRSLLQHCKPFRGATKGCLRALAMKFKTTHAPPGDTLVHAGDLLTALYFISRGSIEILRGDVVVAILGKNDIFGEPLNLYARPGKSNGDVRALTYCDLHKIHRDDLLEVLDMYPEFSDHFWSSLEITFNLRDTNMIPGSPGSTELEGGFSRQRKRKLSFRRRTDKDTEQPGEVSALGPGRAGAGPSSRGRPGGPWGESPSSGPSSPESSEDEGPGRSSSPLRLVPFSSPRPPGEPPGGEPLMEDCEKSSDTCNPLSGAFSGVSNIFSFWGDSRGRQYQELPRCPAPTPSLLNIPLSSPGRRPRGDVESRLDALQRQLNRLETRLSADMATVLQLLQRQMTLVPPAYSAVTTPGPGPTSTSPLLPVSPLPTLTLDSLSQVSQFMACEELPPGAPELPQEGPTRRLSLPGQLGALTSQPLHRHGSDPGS
# Chain of OATP1B1 (Q9Y6L6 whole entry): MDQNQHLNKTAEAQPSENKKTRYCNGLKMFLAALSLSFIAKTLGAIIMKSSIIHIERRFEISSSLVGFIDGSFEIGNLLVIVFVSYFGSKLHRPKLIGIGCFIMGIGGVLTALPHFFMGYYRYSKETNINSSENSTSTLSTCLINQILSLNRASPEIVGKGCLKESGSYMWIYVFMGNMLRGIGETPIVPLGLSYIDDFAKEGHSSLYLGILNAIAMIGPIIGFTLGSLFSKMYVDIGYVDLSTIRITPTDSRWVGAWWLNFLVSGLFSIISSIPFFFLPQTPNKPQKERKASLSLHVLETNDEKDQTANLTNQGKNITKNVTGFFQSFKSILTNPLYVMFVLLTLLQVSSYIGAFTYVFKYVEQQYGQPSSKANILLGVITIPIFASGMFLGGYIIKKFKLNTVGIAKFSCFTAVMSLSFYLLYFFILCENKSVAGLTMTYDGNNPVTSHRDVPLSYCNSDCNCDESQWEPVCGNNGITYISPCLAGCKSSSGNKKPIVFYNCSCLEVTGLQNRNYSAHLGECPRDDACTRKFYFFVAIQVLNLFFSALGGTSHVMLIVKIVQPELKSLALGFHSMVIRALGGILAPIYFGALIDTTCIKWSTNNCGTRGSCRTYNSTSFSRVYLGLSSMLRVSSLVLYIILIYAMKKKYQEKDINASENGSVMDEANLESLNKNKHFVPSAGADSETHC
# Chain of CYP2C19 (P33261 whole entry): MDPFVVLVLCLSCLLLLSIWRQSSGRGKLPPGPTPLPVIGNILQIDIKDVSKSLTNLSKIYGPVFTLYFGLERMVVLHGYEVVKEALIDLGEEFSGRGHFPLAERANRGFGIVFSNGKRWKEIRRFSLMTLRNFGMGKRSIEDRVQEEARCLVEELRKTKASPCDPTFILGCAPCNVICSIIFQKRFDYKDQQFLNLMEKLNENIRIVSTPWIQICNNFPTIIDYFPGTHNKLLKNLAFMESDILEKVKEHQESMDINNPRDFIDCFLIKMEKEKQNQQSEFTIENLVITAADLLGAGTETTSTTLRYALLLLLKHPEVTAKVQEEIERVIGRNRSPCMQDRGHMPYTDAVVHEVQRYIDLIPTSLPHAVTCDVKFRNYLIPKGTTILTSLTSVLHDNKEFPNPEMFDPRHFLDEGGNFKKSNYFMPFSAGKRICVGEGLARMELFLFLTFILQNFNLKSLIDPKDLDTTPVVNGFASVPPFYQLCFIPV
# Chain of OATP1B3 (Q9NPD5 whole entry): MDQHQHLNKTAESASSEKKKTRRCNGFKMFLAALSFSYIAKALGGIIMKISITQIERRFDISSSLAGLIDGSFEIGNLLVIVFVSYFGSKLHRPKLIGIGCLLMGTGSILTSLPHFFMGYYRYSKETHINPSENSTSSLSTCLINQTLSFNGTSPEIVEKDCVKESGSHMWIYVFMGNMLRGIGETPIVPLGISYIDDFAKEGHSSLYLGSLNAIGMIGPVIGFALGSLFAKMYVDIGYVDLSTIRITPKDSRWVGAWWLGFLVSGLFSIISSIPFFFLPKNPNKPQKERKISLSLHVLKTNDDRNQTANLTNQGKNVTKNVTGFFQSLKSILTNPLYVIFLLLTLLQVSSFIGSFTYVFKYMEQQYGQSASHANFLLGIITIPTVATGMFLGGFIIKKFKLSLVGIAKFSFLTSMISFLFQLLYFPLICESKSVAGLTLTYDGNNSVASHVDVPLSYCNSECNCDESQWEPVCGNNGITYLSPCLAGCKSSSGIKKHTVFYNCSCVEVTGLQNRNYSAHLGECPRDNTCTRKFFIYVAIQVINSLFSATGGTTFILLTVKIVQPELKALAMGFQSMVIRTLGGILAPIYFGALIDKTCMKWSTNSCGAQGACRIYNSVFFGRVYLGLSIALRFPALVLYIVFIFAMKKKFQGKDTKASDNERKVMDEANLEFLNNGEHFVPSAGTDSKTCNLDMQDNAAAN
# Chain of HRH1 (P35367 whole entry, the tested form may be a part): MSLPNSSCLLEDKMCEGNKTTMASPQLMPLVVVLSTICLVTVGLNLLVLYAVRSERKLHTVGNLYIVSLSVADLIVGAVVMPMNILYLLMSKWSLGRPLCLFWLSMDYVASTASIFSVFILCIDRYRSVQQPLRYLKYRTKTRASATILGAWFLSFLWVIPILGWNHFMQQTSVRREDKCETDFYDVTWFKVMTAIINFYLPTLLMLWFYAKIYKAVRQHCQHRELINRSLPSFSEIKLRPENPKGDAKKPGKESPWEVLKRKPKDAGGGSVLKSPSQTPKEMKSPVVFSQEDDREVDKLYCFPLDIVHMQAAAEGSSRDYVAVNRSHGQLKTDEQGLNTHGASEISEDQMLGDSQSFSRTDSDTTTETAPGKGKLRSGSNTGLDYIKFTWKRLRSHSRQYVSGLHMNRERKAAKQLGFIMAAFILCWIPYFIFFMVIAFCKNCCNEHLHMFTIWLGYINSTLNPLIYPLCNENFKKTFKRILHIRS
substance,measurement,setting,value
ZD2-N3-Gd(HP-DO3A) [MT218],remaining MT218,[1],61.1%
same,r1 Relaxivity,"[2]; 1.4 T, HSA aqueous solution (40 mg/mL), 37°C",6.54 mM⁻¹ s⁻¹
same,r1 Relaxivity,"[2]; 1.4 T, PBS, 37°C",6.58 mM⁻¹ s⁻¹
same,r1 Relaxivity,"[2]; 3.0 T, H2O, MRS 3000 scanner",6.25 (H2O) mM^−1 s^−1
same,r1 Relaxivity,"[2]; 3.0 T, PBS",6.16 mM⁻¹ s⁻¹
same,binding ratio to plasma proteins,[3]; 50 μM,28.44%
same,binding ratio to plasma proteins,[3]; 80 μM,27.12%
same,binding ratio to plasma proteins,[3]; 110 μM,25.68%
same,mRNA expression level of CYP1A2 vs vehicle controls,"[4]; 100 μM, human hepatocytes, 1 of the 3 lots of cells",2.10 fold
same,induction on enzyme activity of CYP1A2,"[4]; human primary hepatocytes, 1, 10, and 100 μM",no induction
same,inhibition of CYP2C19 activity,[5],did not inhibit
same,average inhibition of the hERG currents,[6]; 30.69 μM,36.87% ± 6.93%
same,average inhibition of the hERG currents,[6]; 103.54 μM,52.19% ± 0.82%
same,binding ratio to plasma proteins,[7]; 50 μM,47.31%
same,binding ratio to plasma proteins,[7]; 80 μM,45.15%
same,binding ratio to plasma proteins,[7]; 110 μM,40.50%
same,AUC(0–48h),[8]; Brain,0.86 µg·h/g
same,AUCINF,[8]; Brain,0.87 µg·h/g
same,Cmax,[8]; Brain,1.10 µg/g
same,AUC(0–48h),[8]; Fat,3.18 µg·h/g
same,AUCINF,[8]; Fat,3.23 µg·h/g
same,Cmax,[8]; Fat,4.07 µg/g
same,AUC(0–48h),[8]; Gonads,11.78 µg·h/g
same,AUCINF,[8]; Gonads,17.48 µg·h/g
same,Cmax,[8]; Gonads,7.22 µg/g
same,AUC(0–48h),[8]; Heart,7.15 µg·h/g
same,AUCINF,[8]; Heart,7.56 µg·h/g
same,Cmax,[8]; Heart,7.54 µg/g
same,AUC(0–48h),[8]; Kidney,481.54 µg·h/g
same,AUCINF,[8]; Kidney,2936.07 µg·h/g
same,Cmax,[8]; Kidney,74.89 µg/g
same,AUC(0–48h),[8]; Liver,17.22 µg·h/g
same,AUCINF,[8]; Liver,27.86 µg·h/g
same,Cmax,[8]; Liver,4.73 µg/g
same,AUC(0–48h),[8]; Lung,17.81 µg·h/g
same,AUCINF,[8]; Lung,19.50 µg·h/g
same,Cmax,[8]; Lung,14.28 µg/g
same,AUC(0–48h),[8]; Lymph nodes,27.63 µg·h/g
same,AUCINF,[8]; Lymph nodes,51.39 µg·h/g
same,Cmax,[8]; Lymph nodes,12.53 µg/g
same,AUC(0–48h),[8]; Muscle,4.27 µg·h/g
same,AUCINF,[8]; Muscle,4.29 µg·h/g
same,Cmax,[8]; Muscle,5.51 µg/g
same,AUC(0–48h),[8]; Plasma,34060 ng·h/mL
same,AUCINF,[8]; Plasma,34180 ng·h/mL
same,Cmax,[8]; Plasma,44960 ng/mL
same,AUC(0–48h),[8]; Prostate,12.05 µg·h/g
same,AUCINF,[8]; Prostate,13.12 µg·h/g
same,Cmax,[8]; Prostate,6.05 µg/g
same,Gd concentration in the brain,[8]; 2 hours post-injection,reached LLOQ
same,Gd concentration in the brain,[8]; 6 hours post-injection,No detectable Gd deposition; also recorded: undetectable
same,AUC(0–48h),[8]; Skeleton,11.83 µg·h/g
same,AUCINF,[8]; Skeleton,12.16 µg·h/g
same,Cmax,[8]; Skeleton,4.58 µg/g
same,AUC(0–48h),[8]; Skin,28.54 µg·h/g
same,AUCINF,[8]; Skin,30.96 µg·h/g
same,Cmax,[8]; Skin,17.21 µg/g
same,AUC(0–48h),[8]; Small intestine,13.99 µg·h/g
same,AUCINF,[8]; Small intestine,19.76 µg·h/g
same,Cmax,[8]; Small intestine,6.44 µg/g
same,AUC(0–48h),[8]; Spleen,15.18 µg·h/g
same,AUCINF,[8]; Spleen,35.21 µg·h/g
same,Cmax,[8]; Spleen,4.14 µg/g
same,AUC(0–48h),[8]; Stomach,12.99 µg·h/g
same,AUCINF,[8]; Stomach,15.13 µg·h/g
same,Cmax,[8]; Stomach,10.87 µg/g
same,Gd concentration in the tested tissues besides the kidneys,"[8]; rats, biodistribution study, level to which it decreased, time not given",≤ 1.0 µg/g
same,binding ratio to plasma proteins,[9]; 50 μM,29.10%
same,binding ratio to plasma proteins,[9]; 80 μM,26.91%
same,binding ratio to plasma proteins,[9]; 110 μM,48.44%
same,inhibition of OATP1B1 transporter activity,[10],no inhibition potential
same,average remaining percentage of intact MT218,[11]; 1 h,83.47%
same,average remaining percentage of intact MT218,[11]; 3 h,48.79%
same,average remaining percentage of intact MT218,[11]; 6 h,12.87%
same,average remaining percentage of intact MT218,[11]; 28 h,5.21%
same,average remaining percentage of intact MT218,[11]; 48 h,3.97%
same,enzymatic degradation half-life (t1/2),[11],2.63 h
same,inhibition of OATP1B3 transporter activity,[12],no inhibition potential
same,inhibition rate,[13],17.77%
